SIAE inh – human SIAE inhibition, primary screen | inhibition, % at 9.66 µM | AID 1053197 | SIAE FP-Rh probe binding, fluorescence polarization | Q9HAT2 | 370,000 compounds, 0.69% hits;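 active means inhibition above a cutoff: mean of compounds within the control limits plus 3 SD of those, cut at about 17% in these data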
PAD4 inh – blocks human protein arginine deiminase 4; Q9UM07; recombinant PAD4, RCA probe fluorescence polarization; inhibition, % at 6.36 µM; 330,000 compounds, 0.41% hits; AID 485272;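 active means percent inhibition above a cutoff equal to the mean of all tested compounds plus 3 SD, cut at about 15% in these data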
Target sequence (Q9UM07 whole entry, looked up): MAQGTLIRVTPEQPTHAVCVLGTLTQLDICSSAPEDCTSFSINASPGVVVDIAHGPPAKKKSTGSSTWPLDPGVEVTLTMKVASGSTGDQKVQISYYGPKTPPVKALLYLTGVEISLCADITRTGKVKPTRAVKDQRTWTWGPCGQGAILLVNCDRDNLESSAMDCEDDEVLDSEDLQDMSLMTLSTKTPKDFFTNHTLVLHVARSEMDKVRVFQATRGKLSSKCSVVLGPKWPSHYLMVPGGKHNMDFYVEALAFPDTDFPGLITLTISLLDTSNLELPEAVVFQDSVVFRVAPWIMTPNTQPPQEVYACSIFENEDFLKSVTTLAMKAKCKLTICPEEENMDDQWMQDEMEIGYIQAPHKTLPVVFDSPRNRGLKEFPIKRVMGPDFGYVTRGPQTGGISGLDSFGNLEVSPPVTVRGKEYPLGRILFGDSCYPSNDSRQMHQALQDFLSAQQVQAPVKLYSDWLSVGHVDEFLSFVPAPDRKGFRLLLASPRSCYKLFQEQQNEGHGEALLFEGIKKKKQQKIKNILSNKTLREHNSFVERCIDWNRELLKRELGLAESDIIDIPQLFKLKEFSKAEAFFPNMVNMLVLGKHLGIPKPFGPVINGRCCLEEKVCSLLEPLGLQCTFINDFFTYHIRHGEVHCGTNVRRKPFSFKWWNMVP
GSTO1 counter – blocks human GSTO1 in RBBP9 counter-screen | P78417 | AID 1974 | 300,000 compounds, 1.1% hits | recombinant GSTO1, activity-based probe fluorescence polarization | inhibition, % at 5.96 µM;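 active means inhibition above the campaign mean inhibition plus 3 SD, cut at about 35% in these data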
PRMT1 FP inh – inhibitors of human PRMT1 | 370,000 compounds, 1.3% hits | inhibition, % at 2.79 µM | recombinant PRMT1, activity-based probe fluorescence polarization | Q99873;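 active means inhibition above about 21% made by adding two undisclosed values, limit read from the data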
RBBP9 inhibitor – blocks human serine hydrolase RBBP9. O75884. recombinant RBBP9, FP-Rh probe fluorescence polarization. inhibition, % at 7.94 µM. 220,000 compounds, 0.2% hits. AID 1515;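 active means inhibition above the campaign mean of all tested compounds plus 3 SD, cut at about 14% in these data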
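Controls: DMSO-treated enzyme wells and wells lacking RBBP9 | Material: RBBP9 protein | Technique: Fluorescence polarization | Replication: Single well per compound, no replicates | Buffer or medium: Tris-NaCl-Pluronic buffer, pH 8.0 | Timing: 30 min compound preincubation, 45 min probe labeling, 25 °C | Read-out basis: Percent inhibition from mP, scaled between DMSO and no-protein wells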
SIAE confirm – confirmation of human SIAE inhibitors. 2,300 compounds, 13% hits. inhibition, % at 9.66 µM. SIAE FP-Rh activity-based probe, fluorescence polarization. shares compounds with SIAE inh. AID 1117263;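 active means mean inhibition of the replicates above the hit cutoff set in the primary screen, cut at about 17% in these data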;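 further: inhibitors lower polarization as more probe stays unbound to SIAE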
Hits are given with their value. Compounds with a hit are over-represented: about 2.7% of the library has one in this group of screens.

What do the screens show for `CC(C)C1=CC2C3C(=O)N(c4ccccc4)C(=O)C3C1C(=O)C2(C)O` (stereo not drawn)?
SIAE inh: 20.6; PRMT1 FP inh: inactive; SIAE confirm: inactive

What do the screens show for `C=CCC(C)(NCc1ccccc1)c1ccccc1` (stereo not drawn)?
SIAE inh: inactive; PAD4 inh: inactive; GSTO1 counter: inactive; PRMT1 FP inh: inactive; RBBP9 inhibitor: inactive

How did Cn1c(=O)c2cc(NC(=S)NC3CC3)ccc2n1Cc1ccc(F)cc1 do in these assays?
SIAE inh: 18; PRMT1 FP inh: inactive; SIAE confirm: inactive

How did COc1cccc(NC(=O)CN(C)CC(=O)Nc2ccccc2-c2ccccc2)c1 do in these assays?
SIAE inh: inactive; PAD4 inh: inactive; GSTO1 counter: inactive; PRMT1 FP inh: inactive; RBBP9 inhibitor: inactive

What do the screens show for `Cc1cc(=O)[nH]c(SCC(=O)c2ccc(O)c(O)c2)n1`?
SIAE inh: inactive; PAD4 inh: inactive; GSTO1 counter: inactive; PRMT1 FP inh: inactive

What do the screens show for `Nc1ccc2nc(-c3cccc(-c4nc5ccc(N)cc5[nH]4)c3)[nH]c2c1`?
SIAE inh: 26; PAD4 inh: inactive; GSTO1 counter: inactive; PRMT1 FP inh: inactive; SIAE confirm: 37

How did CCN(CC)S(=O)(=O)c1ccc(C)c(C(=O)Oc2cccc(-c3cnc4ccccc4n3)c2)c1 do in these assays?
SIAE inh: inactive; PAD4 inh: inactive; GSTO1 counter: inactive; PRMT1 FP inh: inactive; RBBP9 inhibitor: inactive

How did CC(=O)OC(C(=O)Nc1nccs1)c1ccccc1 (stereo not drawn) do in these assays?
SIAE inh: inactive; PAD4 inh: inactive; GSTO1 counter: inactive; PRMT1 FP inh: inactive

Results for CC(C)COc1ccc(C(=O)Nc2scc(-c3ccc(Cl)cc3Cl)c2C(N)=O)cc1 ?
SIAE inh: inactive; PAD4 inh: inactive; GSTO1 counter: inactive; PRMT1 FP inh: inactive; RBBP9 inhibitor: inactive

Results for O=C(O)/C=C/C(=O)N1CCc2ccccc21 ?
SIAE inh: inactive; PAD4 inh: inactive; GSTO1 counter: inactive; PRMT1 FP inh: inactive; RBBP9 inhibitor: inactive

How did O=C(CC[C@H]1O[C@@H](n2cnc3c(NC(=O)c4ccccc4)ncnc32)[C@H](O)[C@@H]1O)NCC(F)(F)F do in these assays?
SIAE inh: inactive; PRMT1 FP inh: inactive

Results for O=C(CSC1=NC2(CCCCCC2)N=C1c1ccccc1)Nc1ccc2c(c1)OCCO2 ?
SIAE inh: inactive; PAD4 inh: inactive; GSTO1 counter: inactive; PRMT1 FP inh: inactive; RBBP9 inhibitor: inactive

What do the screens show for `CC(=O)c1ccc(OCCCC(=O)NCC(c2ccco2)N(C)C)cc1` (stereo not drawn)?
SIAE inh: inactive; PAD4 inh: inactive; GSTO1 counter: inactive; PRMT1 FP inh: inactive; RBBP9 inhibitor: inactive

How did COc1cccc(-c2nc(NC3CCCC3)c3ccccc3n2)c1O do in these assays?
SIAE inh: 29; PAD4 inh: inactive; GSTO1 counter: inactive; PRMT1 FP inh: inactive; SIAE confirm: inactive

How did Cc1ccc(C)c(OCc2nc3ccccc3[nH]2)c1 do in these assays?
SIAE inh: 37.1; PAD4 inh: inactive; GSTO1 counter: inactive; PRMT1 FP inh: inactive; RBBP9 inhibitor: inactive; SIAE confirm: inactive

Results for CCCNC(=O)Cn1c(-c2ccc(F)cc2)cc(C(=O)OCC)c1C ?
SIAE inh: inactive; PAD4 inh: inactive; GSTO1 counter: inactive; PRMT1 FP inh: inactive; RBBP9 inhibitor: inactive

Results for Cc1c(C(=O)NNC(=O)c2ccccc2O)oc2ccccc12 ?
SIAE inh: 20.7; PRMT1 FP inh: inactive; SIAE confirm: inactive

Results for CCCCCC(=O)Nc1ccc(-c2csc(N)n2)cc1 ?
SIAE inh: 18; PAD4 inh: inactive; GSTO1 counter: inactive; PRMT1 FP inh: inactive; RBBP9 inhibitor: inactive; SIAE confirm: inactive

How did Clc1ccc2c(N/N=C/c3cccc(Br)c3)ccnc2c1 do in these assays?
SIAE inh: 27.2; PAD4 inh: inactive; GSTO1 counter: inactive; PRMT1 FP inh: inactive; RBBP9 inhibitor: inactive; SIAE confirm: 35.4

What do the screens show for `CN(C(=O)c1ccc(N2CCOCC2)c([N+](=O)[O-])c1)C1CCCCC1`?
SIAE inh: 17.1; PAD4 inh: inactive; GSTO1 counter: inactive; PRMT1 FP inh: inactive; SIAE confirm: inactive

Results for CC(=O)n1cc(CO)c2ccccc21 ?
SIAE inh: inactive; PAD4 inh: inactive; GSTO1 counter: inactive; PRMT1 FP inh: inactive

How did Cc1ccc(S(=O)(=O)Nc2ccc3c(c2)nc(CCN2CCN(c4ccccn4)CC2)n3C)cc1 do in these assays?
SIAE inh: 18.5; PAD4 inh: inactive; GSTO1 counter: inactive; PRMT1 FP inh: inactive; SIAE confirm: inactive

What do the screens show for `Cc1ccc(S(=O)(=O)Nc2c(C)n(C)n(-c3ccccc3)c2=O)cc1C(=O)OC(C)C(=O)N(C)c1ccccc1` (stereo not drawn)?
SIAE inh: 21; PAD4 inh: inactive; GSTO1 counter: inactive; PRMT1 FP inh: inactive; RBBP9 inhibitor: inactive; SIAE confirm: inactive

Results for COc1ccc(-n2c(=S)[nH]c3cc(C(=O)Nc4cc(OC)c(OC)c(OC)c4)ccc3c2=O)c(OC)c1 ?
SIAE inh: 17.1; PAD4 inh: inactive; GSTO1 counter: inactive; PRMT1 FP inh: inactive; RBBP9 inhibitor: inactive; SIAE confirm: inactive

What do the screens show for `Cn1cc(S(=O)(=O)N2CCN(c3ccccc3)CC2)c(=O)n(C)c1=O`?
SIAE inh: 60; PAD4 inh: inactive; GSTO1 counter: inactive; PRMT1 FP inh: inactive; RBBP9 inhibitor: inactive; SIAE confirm: inactive

Results for CC(=O)Oc1c2occc2cc2ccc(=O)oc12 ?
SIAE inh: 19.7; PAD4 inh: inactive; GSTO1 counter: inactive; PRMT1 FP inh: inactive; RBBP9 inhibitor: inactive; SIAE confirm: inactive

How did O=C(O)CCc1ccc(-c2ccc(Br)cc2)n1Cc1ccco1 do in these assays?
SIAE inh: inactive; PAD4 inh: inactive; GSTO1 counter: inactive; PRMT1 FP inh: inactive; RBBP9 inhibitor: inactive

What do the screens show for `O=C(O)c1cc(NCc2ccccc2)ccc1N1CCOCC1`?
SIAE inh: inactive; PAD4 inh: inactive; GSTO1 counter: inactive; PRMT1 FP inh: inactive; RBBP9 inhibitor: inactive

What do the screens show for `O=C(C[C@H]1C/C=C\C[C@@H](Cc2ccc(F)cc2)C(=O)OC[C@H]2CCCN2C1=O)N[C@H](CO)Cc1ccccc1`?
SIAE inh: inactive; PAD4 inh: inactive; PRMT1 FP inh: inactive

What do the screens show for `O=c1c2ccccc2nc(COc2ccccc2)n1/N=C/c1cc([N+](=O)[O-])ccc1O`?
SIAE inh: 20.2; PAD4 inh: inactive; GSTO1 counter: inactive; PRMT1 FP inh: inactive; RBBP9 inhibitor: inactive; SIAE confirm: inactive

How did Cc1cc(C)nc(N2CCCC(C(=O)NC(C)C)C2)n1 (stereo not drawn) do in these assays?
SIAE inh: 17.6; PAD4 inh: inactive; GSTO1 counter: inactive; PRMT1 FP inh: inactive; RBBP9 inhibitor: inactive; SIAE confirm: inactive

Results for Cc1[nH]c2ccccc2c1CCN(Cc1cccs1)C(=S)Nc1ccccc1 ?
SIAE inh: inactive; PAD4 inh: inactive; GSTO1 counter: inactive; PRMT1 FP inh: inactive; RBBP9 inhibitor: inactive

Results for O=c1[nH]c(CSc2ncc(C(F)(F)F)cc2Cl)nc2cc(C(F)(F)F)ccc12 ?
SIAE inh: inactive; PAD4 inh: inactive; GSTO1 counter: inactive; PRMT1 FP inh: inactive; RBBP9 inhibitor: inactive
